Furin inh: human furin inhibition. P09958. purified furin, fluorogenic substrate cleavage. 0.061% of 220,000 active. inhibition, % at 20 µM or 30 µM; in the data active = inhibition above about 25%
Thrombin inh: inhibitors of human thrombin; P00734; AID 1046; 0.26% of 220,000 active; inhibition, % at 5 µM; alpha-thrombin, Boc-VPR-AMC fluorogenic substrate cleavage;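 active = inhibition at or above 40%; inactive = inhibition below 40%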
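Assay system: human alpha-thrombin enzyme. Reagent: Boc-VPR-AMC substrate, 15 µM final. Compound dosing: one concentration per compound, 5 µM, with 0.2% DMSO. Incubation: room-temperature reaction. Technique: AMC fluorescence, 355/460 nm. Measure: % inhibition relative to enzyme controls and enzyme-free blanks.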
FXIIa inh: factor XIIa (human) inhibition; inhibition, % at 5 µM; 0.3% of 220,000 active; P00748; AID 800; purified FXIIa, Boc-QGR-AMC fluorogenic substrate, 2 h; in the data active = inhibition above about 40%
FXIa inh: inhibitors of human coagulation factor XIa | P03951 | purified FXIa, Boc-Glu-Ala-Arg-AMC fluorogenic substrate | 0.14% of 220,000 active | inhibition, % at 5 µM;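 active = inhibition of at least 40%; inactive = inhibition below 40%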;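 also: fluorescence of freed AMC excited at 355 nm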
Target sequence (P03951 19-387 limits assumed): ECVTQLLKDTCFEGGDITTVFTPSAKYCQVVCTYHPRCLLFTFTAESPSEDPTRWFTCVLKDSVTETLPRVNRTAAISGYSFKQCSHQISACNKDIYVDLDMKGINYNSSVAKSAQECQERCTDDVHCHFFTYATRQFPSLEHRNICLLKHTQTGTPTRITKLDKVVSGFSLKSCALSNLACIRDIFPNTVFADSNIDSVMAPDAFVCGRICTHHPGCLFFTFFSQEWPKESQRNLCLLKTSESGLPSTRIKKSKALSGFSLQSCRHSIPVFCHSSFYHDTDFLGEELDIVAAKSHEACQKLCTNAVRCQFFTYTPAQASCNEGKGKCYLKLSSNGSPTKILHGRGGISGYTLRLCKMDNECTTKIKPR
Target sequence (P03951 388-625 limits assumed): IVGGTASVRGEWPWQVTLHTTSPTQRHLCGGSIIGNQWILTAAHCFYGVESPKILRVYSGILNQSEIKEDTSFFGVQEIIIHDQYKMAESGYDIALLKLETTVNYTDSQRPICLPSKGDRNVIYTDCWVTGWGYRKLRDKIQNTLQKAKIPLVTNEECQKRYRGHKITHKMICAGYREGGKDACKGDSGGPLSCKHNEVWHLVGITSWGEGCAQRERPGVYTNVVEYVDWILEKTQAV
hK5 inh: inhibitors of human kallikrein 5; Q9Y337; recombinant hK5, fluorogenic AMC substrate cleavage; inhibition, % at 5 µM; 0.59% of 210,000 active;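 active = inhibition of 40% or more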
Calpain2 inh: inhibitors of pig calpain II; purified calpain II, fluorogenic peptide substrate, 30 min; inhibition, % at 16 µM; 0.37% of 220,000 active; AID 1236;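 active = inhibition above about 50%, limit read from the data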
Each line names hits and unclear results; the compound was inactive in the other large screens. A selection: hits, their analogues and other compounds. The true share with any hit is near 1.4%.

COc1cc(SSc2cc(OC)cc([N+](=O)[O-])c2N)c(N)c([N+](=O)[O-])c1	none
O=C(Nc1cc(=O)[nH]c2ncnn12)c1ccco1	FXIIa inh 41.6, hK5 inh 56.6
CCOC(=O)Cc1nnc(NC(=O)CSc2ncc(-c3ccccc3)nn2)s1	none
Cc1[nH]c2ccc(F)cc2c1CCN(Cc1cccnc1)C(=S)Nc1cccc(F)c1	none (no result: Thrombin inh)
Nc1nc(-c2ccco2)nn1C(=O)CCc1ccccc1	Thrombin inh 92.8
Cn1cc(C(=O)NCc2cccnc2)c(=O)c2cc(S(=O)(=O)N3CCCCCC3)ccc21	none
CCCN(CCC)C(=O)CC(c1ccccc1)c1ccc(C)cc1O (stereo not given)	none
Cc1cc(=O)oc2cc(OC(=O)CCN3C(=O)c4ccccc4C3=O)ccc12	FXIIa inh 62.7
COc1ccccc1C(=O)NNC(=O)c1ccc(F)cc1	hK5 inh 60.7
COc1ccc(-c2c[n+]3c4n2CCCCC4=C(c2ccccc2)C3)cc1	Thrombin inh 58
O=C(O)Cn1ncn(-c2ccc(OC(F)(F)F)cc2)c1=O	none
Cc1ccc(Cl)cc1N1CCN(C(=O)c2cc3c(=O)[nH]c4ccccc4c3n2C)CC1	none
COC(=O)c1ccccc1NC(=O)C(=O)NCc1ccncc1	none
O=C(Nc1ccc(Cl)c(Cl)c1)c1ccc(Cn2cc(Cl)cn2)cc1	Calpain2 inh 53
COc1ccc(CN2CCC(CO)(Cc3ccccc3C(F)(F)F)CC2)c(F)c1	none (no result: hK5 inh)
Cc1ccc(S(=O)(=O)N2CCCCC2)cc1NC(=O)c1ccc2c(c1)OCO2	none
CCOc1ccccc1Nc1nnc(C)c(=O)[nH]1	none
O=C(Nc1nnc(-c2ccc(F)cc2)s1)Nc1ccccc1F	none
Cc1ccc(SCCNC(=S)Nc2cc(C)cc(C)c2)cc1	Calpain2 inh 52
COc1ccc(OC)c(S(=O)(=O)N2CCCCCC2)c1	none
COc1ccc(C(=O)NCC(C)(C)SCc2c(C)cc(C)cc2C)cc1	Calpain2 inh 56.1
CCCCOP(=O)(c1ccc(N(C)C)cc1)C(Nc1ccccc1)c1ccccc1 (stereo not given)	none
CCOC(=O)Cc1csc(NC(=O)c2sc3nc4ccc(CC)cc4cc3c2N)n1	FXIa inh 43.1, hK5 inh 90.6
Cc1c(Br)c([N+](=O)[O-])nn1C(C)C(=O)N1CCCc2ccccc21 (stereo not given)	none
Cc1ccc2nc(-c3ccccc3O)c(Nc3ccc4c(c3)OCCO4)n2c1	none
CSc1nc2cc(C)nn2c(-c2ccccc2Cl)c1C#N	none
Cc1ccc(CS(=O)(=O)Cc2ccc(C(=O)NCc3cccs3)o2)cc1	none
CCOC(=O)C1=C(C)NC(=S)N(C(C)=O)C1c1ccc(OC)c(OC)c1 (stereo not given)	FXIIa inh 47.5, hK5 inh 47.7
CCOC(=O)CSc1nnc(-c2ccccc2)o1	FXIa inh 44
O=[N+]([O-])c1cccc(/C=N\N=C2c3ccccc3-c3ccccc32)c1O	Calpain2 inh 61
Cc1nn2c(=O)c3c4c(sc3nc2n1-c1ccccc1)COC(C)(C)C4	none
Cc1ccccc1-n1c(SCc2c(C)noc2C)nnc1-c1cccnc1	hK5 inh 51.6
CCCOP(=O)(c1ccc(N(C)C)cc1)C(Nc1ccccc1)c1ccc(N(C)C)cc1 (stereo not given)	Furin inh 28
c1ccc2c(C3=NNC(=NC4CCCCC4)SC3)c[nH]c2c1	Calpain2 inh 75
Cc1ccc(-c2noc(CN3CCC(C(N)=O)CC3)n2)cc1	Thrombin inh 104, hK5 inh 86
O=C(CSc1c2c(nc3ccccc13)CCCC2)NCc1ccco1	none
COc1ccc(OCC(=O)N2N=C(C)CC2(O)C(F)(F)F)cc1 (stereo not given)	none
O=C(c1ccco1)N1CCN(C2CC(=O)N(c3ccccc3)C2=O)CC1 (stereo not given)	none
O=C(O)CN(CCO)CCN(CC(=O)O)CC(=O)O	none
Cn1c(-c2ccccc2)c(C=O)c2ccccc21	none
CC(C)c1nc2oc3c(N(C)CCO)ncnc3c2c2c1CCC2	none
COc1cccc(NC(=O)N2CCC(n3nnc4ccccc43)CC2)c1	none
CCN(CC)Cc1ccccc1Sc1ccccc1	Thrombin inh 44, hK5 inh 44
O=C(Oc1ccc2c(=O)c(Cl)coc2c1)c1ccncc1	FXIIa inh 41.3, FXIa inh 42.5
Cn1c(N)c(C(=O)COC(=O)CC2CC3CCC2C3)c(=O)n(C)c1=O (stereo not given)	Calpain2 inh 92
NNC(=O)c1oc2nc(-c3ccco3)cc(-c3ccco3)c2c1N	Furin inh 25.0
CCC(=O)Nc1nc(-c2ccccc2)nc(SC)c1C(C)=O	none
O=C(CS(=O)(=O)c1cn(Cc2ccc(Cl)cc2)c2ccccc12)N1CCCC1	none
COc1ccc(N2C(=O)[C@@H]3[C@H](C2=O)[C@H]2c4ccccc4C=CN2[C@@H]3C(=O)Nc2ccccc2)cc1	Thrombin inh 61, FXIIa inh 45
CCOc1ccccc1Nc1nnc(Cc2ccccc2Cl)c(=O)[nH]1	Calpain2 inh 63.2
O=C(NCc1ccco1)c1c2c(nc3ccccc13)CCC2	FXIIa inh 47.6
CC(=O)c1cc(-c2ccccc2)n(CC(=O)Nc2cccc(C)c2)c1C	none
COc1ccc(CCNC(=O)CSc2nnc(-c3ccc(F)cc3)o2)cc1OC	hK5 inh 129.5
Cc1ccccc1OS(=O)(=O)c1cn(C)c(=O)n(C)c1=O	none
O=C(Nc1cnn(Cc2ccc(Cl)cc2)c1)c1ccc([N+](=O)[O-])cc1	none
COc1ccccc1NS(=O)(=O)c1ccc(O)c(C(=O)OCC(=O)c2ccc(Cl)cc2Cl)c1	FXIa inh 49.2
CCCCCOc1ccc(C(=O)NC(C(=O)O)C(C)C)cc1 (stereo not given)	hK5 inh 41.0
CNC(=S)NNC(=O)c1ccccc1F	Calpain2 inh 90
COc1cccc(N2CCN(C(=O)CN(C)S(=O)(=O)c3ccc4c(c3)CCC(=O)N4)CC2)c1	none
CC1(C)CC2CC(C)(CN2C(=O)c2cc(-c3ccccc3O)on2)C1 (stereo not given)	hK5 inh 45.4
CN1CC(=O)N(CC(=O)Nc2ccc3c(c2)CCC3)C1=O	none
O=C(Nc1cccc(Br)c1)c1ccc(OC2CSC2)cc1	none
CCc1ccccc1N(C(C)=O)c1nc(CN=C=S)cs1	none (no result: Thrombin inh)
Cc1snnc1C(=O)NC(=S)Nc1ccccc1	none
CC(CO)(CO)NCc1ccc(-c2ccccc2)cc1	Thrombin inh 46.5
CCCOc1ccc(/C=N/NC(=O)C2CCCN2S(=O)(=O)c2ccc(Cl)cc2)cc1 (stereo not given)	hK5 inh 49
Cc1ccc(S(=O)(=O)N2CCN(CC(=O)N/N=C\c3ccccn3)CC2)cc1	none
COc1ccc(S(=O)(=O)NCc2c(-c3ccccc3)noc2C)c(OC)c1	FXIa inh 59
